PRMT1 inh = PRMT1 methyltransferase inhibitors, primary screen, biochemical, fluorescence polarization; Protein arginine N-methyltransferase 1 (Homo sapiens), Q99873; recombinant PRMT1, activity-based probe fluorescence polarization; inhibition, % at 2.79 µM; 370,000 tested, 1.3% active; AID 652257, 2013;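 active means inhibition above about 21% made by adding two undisclosed values, limit read from the data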
Target sequence (Q99873 whole entry, looked up): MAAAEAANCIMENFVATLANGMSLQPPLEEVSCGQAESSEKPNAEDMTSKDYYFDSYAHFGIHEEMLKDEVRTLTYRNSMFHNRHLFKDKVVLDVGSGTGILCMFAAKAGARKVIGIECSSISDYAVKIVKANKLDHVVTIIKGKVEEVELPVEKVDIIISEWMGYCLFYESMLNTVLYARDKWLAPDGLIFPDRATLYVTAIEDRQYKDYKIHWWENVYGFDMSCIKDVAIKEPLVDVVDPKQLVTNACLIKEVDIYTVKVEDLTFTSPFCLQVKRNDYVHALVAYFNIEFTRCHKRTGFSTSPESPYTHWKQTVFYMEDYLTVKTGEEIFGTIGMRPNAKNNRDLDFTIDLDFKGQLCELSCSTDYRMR
ATG4B inhibitor = ATG4B protease inhibitors, primary screen, biochemical, fluorescence, uHTS; ATG4B cleavage of LC3-PLA2, NBD-HPC fluorescence, 1 h; 340,000 tested, 0.51% active; inhibition, % at 8.33 µM; in the data active means inhibition above about 40%
HTRA1 inh = HTRA1 serine protease inhibitors, primary screen, biochemical, fluorescence polarization, HTS | Q92743 | recombinant HTRA1, FP-rhodamine activity-based probe | inhibition, % at 5.96 µM | 340,000 tested, 0.5% active | AID 504803, 2011; in the data active means inhibition above about 36%
TCR-CD3 inh = inhibitors of human TCR-CD3 interaction, primary screen, biochemical, fluorescence, TAMRA-labeled TCR probe | T-cell receptor (TCR) | inhibition, % at 9.4 µM | 360,000 tested, 0.37% active | AID 651800, 2012; in the data active means inhibition above about 19%;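 further: recombinant mutant TCR 2C K166C tagged with TAMRA read by polarization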
SIAE primary = human SIAE inhibitors, primary screen, biochemical, fluorescence polarization, FP-Rh probe, 1536-well HTS; SIAE FP-Rh probe binding; 370,000 tested, 0.69% active; inhibition, % at 9.66 µM;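 active means inhibition above a cutoff: mean of compounds within the control limits plus 3 SD of those, cut at about 17% in these data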
ABHD4 inh = ABHD4 inhibitors, primary screen, biochemical, fluorescence polarization, mouse | (Lyso)-N-acylphosphatidylethanolamine lipase (Mus musculus), Q8VD66 | purified mABHD4, FP-Rh probe fluorescence polarization | inhibition, % at 8.92 µM | 370,000 tested, 0.54% active | AID 720543, 2013;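 active means inhibition exceeding the mean over every tested compound plus 3 SD, cut at about 30% in these data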
Target sequence (Q8VD66 whole entry, looked up): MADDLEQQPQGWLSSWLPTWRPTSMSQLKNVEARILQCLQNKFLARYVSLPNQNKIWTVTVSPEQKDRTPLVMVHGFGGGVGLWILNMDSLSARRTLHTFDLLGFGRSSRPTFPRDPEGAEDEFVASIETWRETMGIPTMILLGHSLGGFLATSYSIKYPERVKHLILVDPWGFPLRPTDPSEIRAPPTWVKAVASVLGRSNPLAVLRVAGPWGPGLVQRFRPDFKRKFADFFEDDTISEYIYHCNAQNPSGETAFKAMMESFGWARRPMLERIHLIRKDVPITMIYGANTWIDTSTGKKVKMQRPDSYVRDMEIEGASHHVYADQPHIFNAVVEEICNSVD
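Material: mouse ABHD4 enzyme, wild type; Benchmarks: S159A mutant high control, sample median low control; Buffer or medium: HEPES pH 7.0, NaCl, Pluronic buffer; Signal: fluorescence polarization; Read-out: percent inhibition of probe binding, normalized to plate controls; Timing: pre-incubation 45 min, probe exposure 60 min, at 25 °C; Dosing: 8.92 µM, single dose.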
SIAE confirm = human SIAE inhibitors, retest, confirmation, biochemical, fluorescence polarization, FP-Rh probe, triplicate; 2,300 tested, 13% active; SIAE FP-Rh activity-based probe; AID 1117263, 2014; shares compounds with SIAE primary; inhibition, % at 9.66 µM;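 active means mean inhibition of the replicates above the hit cutoff set in the primary screen, cut at about 17% in these data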;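 further: inhibitors lower polarization as more probe stays unbound to SIAE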
Large screens that a line does not name were inactive (follow-up assays come after a bar, where shown). Hits are enriched below; roughly 2.9% of the tested compounds scored in any of these assays.

CN(CCOC(=O)c1cc2ccccc2o1)C1CN(Cc2cn(Cc3ccccc3F)nn2)S(=O)(=O)C1 (configuration not stated)	none (no result: ATG4B inhibitor, HTRA1 inh, TCR-CD3 inh)
COc1ccc(Nc2cc(C)nc3ccc(OC)cc23)cc1	SIAE primary 19 | SIAE confirm inactive
COc1ccc(N2CC(=O)N(c3ccc(OC)c(OC)c3)CC2=O)cc1OC	SIAE primary 19 | SIAE confirm inactive
COc1cccc(NC(=O)C2CCCN2C(=O)NC2CCC(C)CC2)c1 (configuration not stated)	none (no result: ATG4B inhibitor, HTRA1 inh, TCR-CD3 inh)
COc1ccc(CNC(=O)CCNC(=O)N2CC(=O)Nc3ccccc32)cc1	SIAE primary active (no result: ATG4B inhibitor) | SIAE confirm inactive
COC(=O)[C@]12C[C@H](CC(=O)N3CCCC3)C(=O)N(Cc3ccc(Cl)cc3Cl)C1=C[C@H](C(C)(C)C)O[C@@H]2C	none (no result: ATG4B inhibitor, HTRA1 inh, TCR-CD3 inh)
Cc1ccc(-c2cc(C(=O)NN=Cc3cccc(OCc4ccccc4)c3)[nH]n2)cc1C	none (no result: ATG4B inhibitor, HTRA1 inh, TCR-CD3 inh)
NN=C1C(=O)c2cccc3cccc1c23	none
CC1=NN(c2ccc(Cl)c(C(=O)O)c2)C(=O)C1	none
Cc1ccc(-c2csc(N/N=C/c3ccco3)n2)c(C)c1	SIAE primary 19 | SIAE confirm inactive
CCc1ccc(/C=C2/SC(=S)N(CCCC(=O)Nc3ccccc3C(=O)O)C2=O)cc1	none
CN(c1ccc(C(=O)Nc2ccc(Cl)cn2)cc1)S(=O)(=O)c1ccccc1	none
COC(=O)[C@H]1C[C@@]2(N3CCCCC3)c3ccccc3N[C@H]2N1S(=O)(=O)c1ccc([N+](=O)[O-])cc1	none (no result: ATG4B inhibitor, HTRA1 inh, TCR-CD3 inh)
COc1ccc(CCCCCCOCc2ccccc2)cc1	none
CCOC(=O)CP(=O)(c1ccccc1)c1ccccc1	none
CC(C)(C)C(=O)N1CCN(c2nc3ccc(Cl)cc3s2)CC1	SIAE primary 18 | SIAE confirm inactive
C=CCNc1nc(NCc2cccc(OC)c2)c2sc(-c3ccccc3)cc2n1	SIAE primary 20 (no result: ATG4B inhibitor, HTRA1 inh) | SIAE confirm inactive
Cc1cc(N2CCN(CC(C)(C)O)C[C@@H]2C)ccc1N1CCN(CC(C)(C)O)[C@@H](C)C1	none (no result: ATG4B inhibitor, HTRA1 inh)
COc1ccc(S[C@]2(C(=O)N3CCOCC3)CC(=O)N(C(=O)CCc3ccccc3)[C@@H]2c2ccc(OC)cc2)cc1	none (no result: ATG4B inhibitor, HTRA1 inh, TCR-CD3 inh)
CCOC(=O)Cn1cc(CN2CCS(=O)(=O)N(Cc3ccc(OC)cc3)C(C(=O)OC)C2)nn1 (configuration not stated)	none (no result: ATG4B inhibitor, HTRA1 inh, TCR-CD3 inh)
CC1(C)CC(=O)C(C=NCC(N)=O)=C(O)C1	SIAE primary 18 | SIAE confirm inactive
CC(C)C1Oc2ccccc2N(CC(=O)N2CCOCC2)C1=O (configuration not stated)	SIAE primary 27 | SIAE confirm inactive
O=C(O)CC/C(=C\c1ccc(N2CCOCC2)c([N+](=O)[O-])c1)c1nc2ccccc2s1	none
CCOC(=O)N1CCN(C(=O)C[C@@H]2C(=O)N(Cc3ccc(OC)cc3)C3=CCN(C(=O)OC(C)(C)C)C[C@]32C(=O)OCC)CC1	none (no result: ATG4B inhibitor, HTRA1 inh, TCR-CD3 inh)
O=C(COC(=O)Cc1ccc(F)cc1)Nc1ccc2[nH]c(=O)[nH]c2c1	SIAE primary 18 | SIAE confirm inactive
O=C(N=Nc1c(O)[nH]c2c(Cl)cc(Cl)cc12)c1ccccc1O	SIAE primary 29 (no result: ATG4B inhibitor, HTRA1 inh) | SIAE confirm inactive
O=C(COC(=O)COc1ccc(Cl)cc1)Nc1ccc2c(c1)OCCO2	SIAE primary 18 | SIAE confirm inactive
COC(=O)[C@]12CCCCC=C1N(Cc1ccc(OC)cc1)C(=O)[C@@H]2CC(=O)N1CCCCC1	none (no result: ATG4B inhibitor, HTRA1 inh, TCR-CD3 inh)
Cc1ccc(-c2nc3ncccn3c2NC(=O)Nc2ccc(OC(F)(F)F)cc2)cc1	none (no result: ATG4B inhibitor, HTRA1 inh, TCR-CD3 inh)
CN(CCc1ccccc1)C(=O)c1ccc2c(c1)ncn2C1CCCCC1	none (no result: ATG4B inhibitor, HTRA1 inh, TCR-CD3 inh)
CCn1cnc2cc(NCc3cccs3)ccc21	SIAE primary 21 | SIAE confirm inactive
Cc1ccc(NC(=O)COC(=O)CCc2ccccc2)c(Cl)c1	SIAE primary 22 | SIAE confirm inactive
CCOc1ccc(-c2cn3ccccc3n2)cc1[N+](=O)[O-]	none
COc1ccc2cc(C(=O)N/N=C/c3cc(OC)c(OC)c(OC)c3)[nH]c2c1	SIAE primary 28 | SIAE confirm inactive
CCn1c2ccccc2c2cc(NC(=O)c3cc4c(C)nn(-c5ccccc5)c4s3)ccc21	none (no result: ATG4B inhibitor, HTRA1 inh, TCR-CD3 inh)
CCN1C=C(Cc2ccccc2C)C2=C(C1)C(c1ccccc1C)C(C#N)=C(N)O2 (configuration not stated)	none
O=P(c1ccccc1)(c1ccccc1)C(O)c1ccncc1 (configuration not stated)	SIAE primary 24 | SIAE confirm inactive
Cc1ccc2c(c1)C1CS(=O)(=O)N(CCc3ccccc3)CN1C2 (configuration not stated)	none (no result: ATG4B inhibitor, HTRA1 inh, TCR-CD3 inh)
S=C(NCCCc1cnc[nH]1)NCCCN(Cc1ccc(Cl)cc1)c1ccc(Br)cn1	SIAE primary 17 (no result: ATG4B inhibitor, HTRA1 inh) | SIAE confirm 27
CN(C)CCOC(=O)/C(=C/c1cn(C)c2ccccc12)NC(=O)c1ccccc1	SIAE primary 18 | SIAE confirm inactive
O=c1ccc2ccc(O)cc2o1	none
CC(C)Nc1nc(NCCOc2ccccc2Cl)c2sc(-c3ccccc3)cc2n1	SIAE primary 19 (no result: ATG4B inhibitor, HTRA1 inh) | SIAE confirm 20
C/C(=N\Nc1cc(-c2ccccc2)nc(-c2ccccc2)n1)c1ccc(O)c(C)c1	SIAE primary 19 | SIAE confirm inactive
O=c1n(Cc2ccccc2)nc2n1-c1ccccc1SC2	none
O=C(Nc1ccc(F)cc1)OCc1cn(Cc2cccc(Cl)c2)nn1	none (no result: ATG4B inhibitor, HTRA1 inh, TCR-CD3 inh)
COCCNc1nc(NCCOc2ccccc2)c2sc(-c3ccccc3)cc2n1	SIAE primary 22 (no result: ATG4B inhibitor, HTRA1 inh) | SIAE confirm 21
O=S(=O)(NCc1c(Cl)cccc1Oc1ccccc1)c1ccccc1	none
O=C(c1ccncc1)N1CCN(S(=O)(=O)c2ccccc2Br)CC1	SIAE primary 18 | SIAE confirm inactive
CC(CNC(=O)CN1C(=O)NC2(CCOc3ccccc32)C1=O)c1ccccc1 (configuration not stated)	SIAE primary 82 | SIAE confirm inactive
COC(=O)[C@]12C[C@H](CC(=O)NCCCN3CCCC3=O)C(=O)N(Cc3ccco3)C1=C[C@H](C1CCCC1)O[C@@H]2C	none (no result: ATG4B inhibitor, HTRA1 inh, TCR-CD3 inh)
O=C(CSc1nnc(-c2cccnc2)n1C1CCCCC1)N1CCCC1	none (no result: ATG4B inhibitor, HTRA1 inh, TCR-CD3 inh)
COc1ccccc1NC(=O)c1ccc(-n2ccnc2)c([N+](=O)[O-])c1	SIAE primary 24 | SIAE confirm inactive

Assay outcomes (PubChem BioAssay)
